According to ChEMBL document CHEMBL4513216, “Probing the Open Global Health Chemical Diversity Library for Multistage-Active Starting Points for Next-Generation Antimalarials” (ACS Infect Dis, 2020):

Test: Toxicity liver stage against HepG2, at 10uM
Format: cell-based
Parameters: test concentration 10 uM, cell line HepG2-A16-CD81EGFP
Details: human, HepG2-A16-CD81EGFP cells; read-out: INHIBITION
In short: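 Uninfected HepG2-A16-CD81EGFP cells, 3 × 10^3 per well, 1536-well, plated on prespotted compound at 10 μM final, parasite-free screening media added to match infected plates; puromycin 10 μM positive, DMSO 0.5% negative; run in parallel with 48 h PbLuc assay at 37 °C, 5% CO2; viability by CellTiter-Glo luminescence, normalized to controls.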

| SMILES | cytotoxicity at 10 µM [%] |
| --- | --- |
| CNc1cc(-c2cc(OC)c(OC)c(OC)c2)ncn1 | -11.8 |
| c1coc(-c2nnc([C@H]3CCN(Cc4ccc5c(c4)OCO5)C3)o2)c1 | -0.0837 |
| F[C@@H]1CN(CC2CC2)C[C@@H]1OCc1nc2ncccc2[nH]1 | 5.52 |
| CC(=O)N1N=C(c2ccccc2)OC1C(=O)NCC(=O)OC(C)(C)C (stereo unspecified) | -0.376 |
| O=C(CCc1ccccc1Br)N1CC(S(=O)(=O)C2CCCCC2)C1 | -1.36 |
| O=C(c1cccs1)N1CCc2nnc(COc3cncnc3)n2CC1 | 8.13 |
| CC(=O)N1CCCn2c(nc(CNS(=O)(=O)C3CC3)cc2=O)C1 | 2.71 |
| O=C(NCCN1CCCC1)c1ccc2c(-c3nccs3)noc2c1 | -2.79 |
| CN(C)S(=O)(=O)N1CCC2(CC1)CC(OCC1CC1)CO2 (stereo unspecified) | -2.37 |
| Cc1noc([C@@]23CCO[C@@H]2CCN(C(=O)c2c(C)noc2C)C3)n1 | 8.4 |
| CC/N=c1\nc(NCC)nc2n1C(O)(Nc1cccc(C)c1C)CS2 (stereo unspecified) | 11.5 |
| COc1cccc(NC(=O)Cn2cc(-c3ccccc3)ncc2=O)c1 | -0.0638 |
| O=C([C@H]1C[C@H]2OCC[C@H]2N(C(=O)C2CCOCC2)C1)N1CCCCO1 | -8.28 |
| CCOC(=O)c1sc(NC(=O)CCCC(=O)O)c(C#N)c1C | 11.6 |
| COC(=O)CNC(=O)c1cc(-c2ccccc2)nc2ncnn12 | -5.07 |
| CCC(C)NC(=O)c1cc(S(=O)(=O)N2CCCC2)c(C)s1 (stereo unspecified) | -2.6 |
| CC(C)C(=O)NCCc1nc(-c2ccncc2)n[nH]1 | 7.78 |
| CO[C@@H]1CCC[C@@H](NC(=O)c2cccc(F)c2)[C@H]1O | 1.65 |
| COc1cc(C(=O)NC(C)(C)CN2CCN(C)CC2)c2ccccc2n1 | -1.41 |
| Cc1nc(Nc2nnc(C)s2)cc(C2CCCN2C2CCCC2)n1 (stereo unspecified) | -16.7 |
| CC(=O)N1CCC(N2CC(Cc3nccc4ccn(C)c34)C2)CC1 | 17.7 |
| CC1(C(=O)N2CCOCC2)CN(Cc2ncc[nH]2)CCO1 (stereo unspecified) | -11.3 |
| CN(Cc1ccc(F)cc1)CC1(O)CCN(C(=O)c2ccncc2)C1 (stereo unspecified) | -2.25 |

| SMILES | cytotoxicity at 10 µM [%] |
| --- | --- |
| Cc1nc(O)c2nnn(C[C@H]3CCCN3C(=O)c3ccccc3F)c2n1 | -20.4 |
| COc1cccc(CNC(=O)c2ccccc2-n2cnc(CN)c2)c1 | -17 |
| O=C(N[C@@H]1CN(Cc2ccc3[nH]ccc3c2)C[C@H]1O)c1cscn1 | -7.11 |
| O=S(=O)(c1cccc(F)c1)N1CCCCC1c1ccn[nH]1 (stereo unspecified) | 0.692 |
| Cn1ccc2ccnc(CC3CN(C(=O)C4CCC(F)(F)CC4)C3)c21 | -2.78 |
| CC(NC(C)(C)CN)c1ccccc1 (stereo unspecified) | 2.62 |
| Cn1ccnc1S(=O)(=O)C(C(=O)N1CCCCC1)c1ccccc1 (stereo unspecified) | 24.5 |
| CC(NCCn1cccn1)c1ccccc1F (stereo unspecified) | -3.21 |
| Cc1nc(-c2cc(C(=O)O)co2)cs1 | 3.39 |
| CC(C)CCNC(=O)NC(C)c1nncn1C (stereo unspecified) | -9.9 |
| CC(CNC(=O)c1ccncc1F)Oc1ccc(F)cc1 (stereo unspecified) | 0.0383 |
| O=C(NCc1nncn1C1CC1)C1(c2cccc(F)c2)CCOCC1 | -2.07 |
| Cc1cc(C(=O)NCC2CCCO2)c(C)n1-c1cccnc1 (stereo unspecified) | 4.95 |
| CCNC(=O)NCc1cnn(-c2ccc(F)cc2F)c1 | -6.52 |
| O=C(CNCC1CCCN1c1cccnn1)NCCc1cccs1 (stereo unspecified) | -6.84 |
| Cc1ccc(N2CCCC(N(C)Cc3nnc(C4CC4)o3)C2)nn1 (stereo unspecified) | 6.2 |
| CS(=O)(=O)CCCNC(=O)C1(c2cccc(Cl)c2)CC1 | -2.26 |
| Cn1cc(Br)c(=O)c(NS(=O)(=O)c2ccc3c(c2)CCC3)c1 | -3.47 |
| CCC(=O)NCC(c1ccc(SC)cc1)N1CCc2sccc2C1 (stereo unspecified) | 4.05 |
| CCc1ccc(C(=O)N2CCC(c3nncn3CC)CC2)o1 | 3.14 |
| Cc1cc(C)cc(OCCN(C)Cc2cscn2)c1 | 6.56 |
| CCC(NCc1ccccc1C)c1ccccc1OCC(=O)NC (stereo unspecified) | 16.9 |
| NC(=O)CN(Cc1ccc(Br)cc1)C(=O)c1ccccn1 | 6.85 |

| SMILES | cytotoxicity at 10 µM [%] |
| --- | --- |
| CN(C(=O)Cc1coc(-c2cccs2)n1)C1(C#N)CCC1 | 6.52 |
| Cc1cccnc1NC(=O)NC(CCO)C(C)(C)C (stereo unspecified) | 2.3 |
| CCc1nc(CNC2CCN(S(C)(=O)=O)CC2)cs1 | 0.684 |
| COCCC(=O)NCCCOC1CCCc2ccccc21 (stereo unspecified) | -6.87 |
| COCCCNC(=O)COc1ccccc1C(F)(F)F | 14.7 |
| CC(C)NC(=O)N1CCC2(CC(=O)N(c3ccccc3)C2)C1 (stereo unspecified) | -2.59 |
| CC(=O)NCC(=O)N1Cc2nccn2CC(CN2CCCC2)C1 (stereo unspecified) | 2.34 |
| Cc1occc1C(=O)N1CCc2c(COCC3CC3)cncc2C1 | -0.799 |
| C/C=C(\C)CN1CCC2(CCC(=O)N2OCc2ccccc2F)CC1 | 5.24 |
| COc1cccc(Cl)c1C(C(=O)O)N1CCC(O)(c2cccnc2)CC1 (stereo unspecified) | 6.03 |
| COc1ccc(CC(=O)N2CC[C@@]3(O)CCNC[C@H]3C2)c(OC)c1 | 4.26 |
| CCCN(Cc1cccnc1)C(=O)C1CCN(Cc2ccco2)CC1 | 0.376 |
| OCCCN1CCc2onc(C(c3ccccc3)c3ccccc3)c2C1 | -5.51 |
| CCOc1ccc(CN2CC[C@@](C)(O)[C@@H](Cc3ccccc3)C2)cn1 | -2.02 |
| COCCc1ncc(-c2c(C#N)c(N)nc3c2CCc2[nH]ccc2-3)cn1 | -0.508 |
| CC(C)c1nccn1C(C)C(=O)NC1CCOCC1 (stereo unspecified) | -2.07 |
| CC(C)Oc1cccc(F)c1C(C(=O)O)N1CCCN(C)CC1 (stereo unspecified) | 0.992 |
| CN1CCC2(CCN(S(=O)(=O)c3ccc(-c4cnco4)s3)CC2)C1 | -0.0395 |
| CCc1c(C)sc2ncnc(N3CC[C@@H](N4CCC(O)CC4)[C@H](O)C3)c12 | 6.96 |
| CN(C)CCn1ccnc1C1CCCN(c2cc(N)ncn2)C1 (stereo unspecified) | -7.76 |
| Cn1ccnc1C1CCN(CCN2CCOCC2)CC1 | 4.69 |
| CC1CN(c2ccccc2Cl)C(=O)CN1C(=O)c1c[nH]c(=O)c(Cl)c1 (stereo unspecified) | 0.345 |
| COCCCn1cnnc1CNc1cc(C)nc2ccnn12 | -7.79 |

| SMILES | cytotoxicity at 10 µM [%] |
| --- | --- |
| CCN1CCCC1Cn1ccc2c(OC)c(OC)ccc2c1=O (stereo unspecified) | -2.78 |
| NC(=O)[C@@H]1CCCN1C(=O)c1csc(-c2ccc(C(F)(F)F)cc2)n1 | -2 |
| CN(Cc1ccccc1)c1cnn(CC2CCCCO2)c(=O)c1 (stereo unspecified) | 0.992 |
| O=C([C@H](O)c1ccccc1)N1CCN(c2cccc(Cl)c2)C(=O)C1 | -6.17 |
| CC(=O)c1c(C)nn(CC(=O)N2Cc3cnc(CC(C)C)nc3C2)c1C | 3.75 |
| Cc1cc2nc(C(C)C)cc(N3CCSCC3)n2n1 | 3.24 |
| Cc1cc(C)n(CCCN(C)c2cc(N(C)C)ncn2)n1 | 3.85 |
| N#Cc1cc2c(=O)n(CC(O)C(F)(F)F)ccc2[nH]c1=O (stereo unspecified) | -1.99 |
| COc1cc(CN2CCCC(Nc3cccc(F)c3)C2)cc(OC)c1O (stereo unspecified) | 1.66 |
| NC(=O)NCC(=O)N1CCC2(CC1)c1ccccc1CC2O (stereo unspecified) | 4.22 |
| Cn1c(=O)c2cc(C(=O)NCCOCC(F)(F)F)ccc2n(C)c1=O | -13.9 |
| O=C(CC1CCCC1)N1CCCC(c2n[nH]c3nccnc23)C1 (stereo unspecified) | -2.6 |
| OCCn1nccc1C1CCN(CCOc2ccccc2F)CC1 | -5.25 |
| CCc1ncc2c(n1)CN(Cc1nc(-c3ccoc3)no1)CC2 | 1.61 |
| CCCc1n[nH]c(C2CN(C(=O)c3ccc[nH]3)CCO2)n1 (stereo unspecified) | -9.29 |
| COc1cc(C(=O)N(Cc2cnn(C)c2)C(C)C)ccc1OC(C)C | -6.02 |
| CN(Cc1ccc2c(c1)OCO2)C(=O)NCCc1cnn(C)c1 | -2.69 |
| Cc1ccccc1C1(C(=O)N2CCCC(n3cncn3)C2)CC1 (stereo unspecified) | -4.37 |
| O=C(NCCCn1ccnc1)N1CCCC1c1ccsc1 (stereo unspecified) | -6.04 |
| c1cnn(CC2CCCN2Cc2cn3ccsc3n2)c1 (stereo unspecified) | -10.2 |
| O=C(c1csnn1)N1CCCC(n2cncn2)C1 (stereo unspecified) | 5.81 |
| COc1ccccc1CNC(=O)N1CCCC(c2nncn2C)C1 (stereo unspecified) | -6.51 |
| CC(C)c1noc(C(C)N2CCN(Cc3ccccc3C#N)CC2)n1 (stereo unspecified) | -8.13 |

| SMILES | cytotoxicity at 10 µM [%] |
| --- | --- |
| CC(C)Cc1noc(CN2CCOC(Cn3cncn3)C2)n1 (stereo unspecified) | -2.58 |
| CCc1nc(CC(=O)N2CCOCC2c2ncon2)cs1 (stereo unspecified) | -2.58 |
| Cc1cnc(CN2CCCC(c3cc(C(N)=O)[nH]n3)C2)o1 (stereo unspecified) | -9.14 |
| Cc1ccc(CCN2CCC(N(C)Cc3noc(C4CC4)n3)C2)cc1 (stereo unspecified) | -8.31 |
| COc1ccnc(C(=O)N2CCCC(c3noc(C)n3)C2)c1 (stereo unspecified) | -4.64 |
| Cc1nn(C)c(N(C)C)c1CNCc1ccccc1CN(C)C | -0.553 |
| FC(F)(F)Cc1noc(CN2CCCC2c2noc(C3CC3)n2)n1 (stereo unspecified) | -2.7 |
| Cn1cnnc1C1CCCN(C(=O)c2n[nH]c3ccccc23)C1 (stereo unspecified) | 0.914 |
| Cc1cc2c(cc1CNC(Cc1cccs1)c1nccs1)OCO2 (stereo unspecified) | 6.76 |
| CC(C)N(C)C(=O)C1CCC2(CCNCC2)O1 (stereo unspecified) | -129 |
| CC(C)N1CCC2(CC1)C(=O)N(c1cccnc1)c1c(F)cccc12 | 7.13 |
| Cc1c(C2CCCN(C(=O)C3CC3)C2)n2c(nc1=O)CCC2 (stereo unspecified) | -1.85 |
| CN(Cc1ccco1)C1COC2(CCN(Cc3nccs3)CC2)C1 (stereo unspecified) | 2.93 |
| c1cnc(-c2noc(C3CN(Cc4ccsc4)C3)n2)cn1 | 0.435 |
| CCCS(=O)(=O)N1Cc2ccnn2CC(c2nc(C)no2)C1 (stereo unspecified) | 5.98 |
| CNC(=O)CCc1cc(C2CCNCC2)nc(C)n1 | -6.41 |
| O=S(=O)(c1cccs1)N1CC[C@H](O)[C@@H]1Cc1ccncc1 | 3.19 |
| CCOc1ccc(CN2CCc3nc4ccsc4c(=O)n3CC2)cc1 | -6.74 |
| COc1ccc(CN2CCO[C@H]3CN(C4CCCC4)CC[C@H]3C2=O)cc1 | -138 |
